Reference: ChEMBL document CHEMBL5303300, “EUbOPEN Chemogenomics Library - Multiplex” (2023)
Values joined by “and” are separate entries in the source; they are usually repeats but may differ in a detail not shown here. Identical values can stand only once.

Legend:
Type in all cases: toxicity, cell-based
U2OS = experiment: Multiplex assay against U2OS; conditions: human, number of replicates 2
Outline: (§1)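 Live cells were stained at seeding with Hoechst33342, BioTracker Green Microtubule Cytoskeleton Dye, MitoTracker Red and Annexin V Alexa Fluor 680. Following compound addition, they were imaged on a CQ1 microscope at 37°C and 5% CO2 and gated by CellPathfinder machine learning into Hoechst high-intensity objects or normal cells, with normal cells split into healthy, pyknosed or fragmented nuclei and pyknosed cells into mitotic or apoptotic. Tubulin, mitochondrial-mass and membrane-permeability phenotypes are per cents of healthy-nucleus cells.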

Fibroblast = experiment: Multiplex assay against human fibroblast; conditions: number of replicates 2; outline: as §1
HEK-293T = experiment: Multiplex assay against HEK293T; conditions: human, number of replicates 2; outline: as §1
[1] = 12 h, 1 µM, compound concentration 1 uM
[2] = 12 h, 10 µM, compound concentration 10 uM
[3] = 24 h, 1 µM, compound concentration 1 uM
[4] = 24 h, 10 µM, compound concentration 10 uM
[5] = 48 h, 1 µM, compound concentration 1 uM
[6] = 48 h, 10 µM, compound concentration 10 uM

CN(C)CCCN1c2ccccc2Sc2ccc(Cl)cc21.Cl [CHLORPROMAZINE HYDROCHLORIDE]
Population Healthy Nuclei (%) (U2OS; [1]): 42% and 81% | Population Hoechst High Intensity Objects (%) (U2OS; [1]): 0% | Population Membrane Permeable-Phenotype (%) (U2OS; [1]): 0% and 1% | Population Mitochondria Different-Phenotype (%) (U2OS; [1]): 0% and 2% | Population Normal (%) (U2OS; [1]): 100% | Population Pyknosed Nuclei (%) (U2OS; [1]): 7% and 15% | Population Tubulin-Different-Phenotype (%) (U2OS; [1]): 100% and 81% | Population Healthy Nuclei (%) (U2OS; [2]): 49% and 77% | Population Hoechst High Intensity Objects (%) (U2OS; [2]): 0% and 1% | Population Membrane Permeable-Phenotype (%) (U2OS; [2]): 6% and 3% | Population Mitotic Cells (%) (U2OS; [2]): 80% and 36% | Population Normal (%) (U2OS; [2]): 100% and 98% | Population Pyknosed Nuclei (%) (U2OS; [2]): 8% and 17% | Population Tubulin-Different-Phenotype (%) (U2OS; [2]): 36% and 42% | Population Healthy Nuclei (%) (U2OS; [3]): 53% and 88% | Population Hoechst High Intensity Objects (%) (U2OS; [3]): 0% | Population Membrane Permeable-Phenotype (%) (U2OS; [3]): 0% and 2% | Population Mitochondria Different-Phenotype (%) (U2OS; [3]): 0% and 1% | Population Mitotic Cells (%) (U2OS; [3]): 0% and 24% | Population Normal (%) (U2OS; [3]): 100% | Population Pyknosed Nuclei (%) (U2OS; [3]): 0% and 9% | Population Tubulin-Different-Phenotype (%) (U2OS; [3]): 87% and 85% | Population Apoptotic (%) (U2OS; [4]): 63% and 64% | Population Healthy Nuclei (%) (U2OS; [4]): 39% and 73% | Population Hoechst High Intensity Objects (%) (U2OS; [4]): 0% | Population Membrane Permeable-Phenotype (%) (U2OS; [4]): 3% | Population Mitochondria Different-Phenotype (%) (U2OS; [4]): 12% and 19% | Population Mitotic Cells (%) (U2OS; [4]): 36% and 35% | Population Normal (%) (U2OS; [4]): 100% and 99% | Population Pyknosed Nuclei (%) (U2OS; [4]): 14% and 20% | Population Tubulin-Different-Phenotype (%) (U2OS; [4]): 32% and 51% | Population Healthy Nuclei (%) (U2OS; [5]): 55% and 88% | Population Hoechst High Intensity Objects (%) (U2OS; [5]): 0% | Population Normal (%) (U2OS; [5]): 100% | Population Pyknosed Nuclei (%) (U2OS; [5]): 3% and 7% | Population Tubulin-Different-Phenotype (%) (U2OS; [5]): 100% and 88% | Population Apoptotic (%) (U2OS; [6]): 92% and 74% | Population Healthy Nuclei (%) (U2OS; [6]): 34% and 66% | Population Hoechst High Intensity Objects (%) (U2OS; [6]): 0% | Population Membrane Permeable-Phenotype (%) (U2OS; [6]): 7% and 4% | Population Mitochondria Different-Phenotype (%) (U2OS; [6]): 7% | Population Normal (%) (U2OS; [6]): 100% and 99% | Population Pyknosed Nuclei (%) (U2OS; [6]): 16% and 24% | Population Tubulin-Different-Phenotype (%) (U2OS; [6]): 51% and 55% | Population Apoptotic (%) (Fibroblast; [1]): 40% and 38% | Population Fragmented Nuclei (%) (Fibroblast; [1]): 16% and 14% | Population Healthy Nuclei (%) (Fibroblast; [1]): 51% and 64% | Population Hoechst High Intensity Objects (%) (Fibroblast; [1]): 0% | Population Membrane Permeable-Phenotype (%) (Fibroblast; [1]): 7% and 5% | Population Mitochondria Different-Phenotype (%) (Fibroblast; [1]): 1% and 2% | Population Mitotic Cells (%) (Fibroblast; [1]): 59% and 61% | Population Normal (%) (Fibroblast; [1]): 100% | Population Pyknosed Nuclei (%) (Fibroblast; [1]): 32% and 21% | Population Tubulin-Different-Phenotype (%) (Fibroblast; [1]): 14% and 13% | Total Cell Count (Fibroblast; [1]): 190 and 200 | Population Apoptotic (%) (Fibroblast; [2]): 52% and 41% | Population Fragmented Nuclei (%) (Fibroblast; [2]): 15% and 22% | Population Healthy Nuclei (%) (Fibroblast; [2]): 65% and 62% | Population Hoechst High Intensity Objects (%) (Fibroblast; [2]): 0% | Population Membrane Permeable-Phenotype (%) (Fibroblast; [2]): 5% and 1% | Population Mitochondria Different-Phenotype (%) (Fibroblast; [2]): 5% and 9% | Population Mitotic Cells (%) (Fibroblast; [2]): 47% and 58% | Population Normal (%) (Fibroblast; [2]): 99% and 100% | Population Pyknosed Nuclei (%) (Fibroblast; [2]): 19% and 14% | Population Tubulin-Different-Phenotype (%) (Fibroblast; [2]): 45% and 36% | Total Cell Count (Fibroblast; [2]): 187 and 323 | Population Apoptotic (%) (Fibroblast; [3]): 64% and 46% | Population Fragmented Nuclei (%) (Fibroblast; [3]): 15% and 17% | Population Healthy Nuclei (%) (Fibroblast; [3]): 58% and 66% | Population Hoechst High Intensity Objects (%) (Fibroblast; [3]): 0% | Population Membrane Permeable-Phenotype (%) (Fibroblast; [3]): 13% and 6% | Population Mitochondria Different-Phenotype (%) (Fibroblast; [3]): 1% and 3% | Population Mitotic Cells (%) (Fibroblast; [3]): 35% and 53% | Population Normal (%) (Fibroblast; [3]): 100% | Population Pyknosed Nuclei (%) (Fibroblast; [3]): 25% and 16% | Population Tubulin-Different-Phenotype (%) (Fibroblast; [3]): 23% and 12% | Total Cell Count (Fibroblast; [3]): 206 and 196 | Population Apoptotic (%) (Fibroblast; [4]): 80% and 58% | Population Fragmented Nuclei (%) (Fibroblast; [4]): 15% and 24% | Population Healthy Nuclei (%) (Fibroblast; [4]): 72% and 65% | Population Hoechst High Intensity Objects (%) (Fibroblast; [4]): 1% | Population Membrane Permeable-Phenotype (%) (Fibroblast; [4]): 2% and 1% | Population Mitochondria Different-Phenotype (%) (Fibroblast; [4]): 16% and 15% | Population Mitotic Cells (%) (Fibroblast; [4]): 19% and 41% | Population Normal (%) (Fibroblast; [4]): 98% | Population Pyknosed Nuclei (%) (Fibroblast; [4]): 11% and 10% | Population Tubulin-Different-Phenotype (%) (Fibroblast; [4]): 49% and 42% | Total Cell Count (Fibroblast; [4]): 187 and 299 | Population Apoptotic (%) (Fibroblast; [5]): 82% and 60% | Population Fragmented Nuclei (%) (Fibroblast; [5]): 19% and 15% | Population Healthy Nuclei (%) (Fibroblast; [5]): 60% and 71% | Population Hoechst High Intensity Objects (%) (Fibroblast; [5]): 0% | Population Membrane Permeable-Phenotype (%) (Fibroblast; [5]): 7% and 4% | Population Mitochondria Different-Phenotype (%) (Fibroblast; [5]): 4% and 1% | Population Mitotic Cells (%) (Fibroblast; [5]): 17% and 39% | Population Normal (%) (Fibroblast; [5]): 99% | Population Pyknosed Nuclei (%) (Fibroblast; [5]): 20% and 12% | Total Cell Count (Fibroblast; [5]): 195 and 226 | Population Apoptotic (%) (Fibroblast; [6]): 73% and 90% | Population Fragmented Nuclei (%) (Fibroblast; [6]): 23% and 32% | Population Healthy Nuclei (%) (Fibroblast; [6]): 67% and 57% | Population Hoechst High Intensity Objects (%) (Fibroblast; [6]): 1% and 0% | Population Membrane Permeable-Phenotype (%) (Fibroblast; [6]): 2% | Population Mitochondria Different-Phenotype (%) (Fibroblast; [6]): 5% and 7% | Population Mitotic Cells (%) (Fibroblast; [6]): 26% and 9% | Population Normal (%) (Fibroblast; [6]): 99% | Population Pyknosed Nuclei (%) (Fibroblast; [6]): 9% | Population Tubulin-Different-Phenotype (%) (Fibroblast; [6]): 33% and 34% | Total Cell Count (Fibroblast; [6]): 201 and 323 | Population Apoptotic (%) (HEK-293T; [1]): 54% and 40% | Population Fragmented Nuclei (%) (HEK-293T; [1]): 3% and 4% | Population Healthy Nuclei (%) (HEK-293T; [1]): 81% and 82% | Population Hoechst High Intensity Objects (%) (HEK-293T; [1]): 13% and 8% | Population Membrane Permeable-Phenotype (%) (HEK-293T; [1]): 1% and 2% | Population Mitochondria Different-Phenotype (%) (HEK-293T; [1]): 25% and 15% | Population Mitotic Cells (%) (HEK-293T; [1]): 45% and 59% | Population Normal (%) (HEK-293T; [1]): 86% and 91% | Population Pyknosed Nuclei (%) (HEK-293T; [1]): 14% and 12% | Population Tubulin-Different-Phenotype (%) (HEK-293T; [1]): 53% and 48% | Total Cell Count (HEK-293T; [1]): 443 and 595 | Population Apoptotic (%) (HEK-293T; [2]): 55% | Population Fragmented Nuclei (%) (HEK-293T; [2]): 1% and 2% | Population Healthy Nuclei (%) (HEK-293T; [2]): 80% and 78% | Population Hoechst High Intensity Objects (%) (HEK-293T; [2]): 9% and 6% | Population Membrane Permeable-Phenotype (%) (HEK-293T; [2]): 2% | Population Mitochondria Different-Phenotype (%) (HEK-293T; [2]): 40% and 53% | Population Mitotic Cells (%) (HEK-293T; [2]): 44% | Population Normal (%) (HEK-293T; [2]): 90% and 93% | Population Pyknosed Nuclei (%) (HEK-293T; [2]): 17% and 19% | Population Tubulin-Different-Phenotype (%) (HEK-293T; [2]): 83% and 88% | Total Cell Count (HEK-293T; [2]): 580 and 531 | Population Apoptotic (%) (HEK-293T; [3]): 57% and 47% | Population Fragmented Nuclei (%) (HEK-293T; [3]): 7% and 5% | Population Healthy Nuclei (%) (HEK-293T; [3]): 80% and 88% | Population Hoechst High Intensity Objects (%) (HEK-293T; [3]): 5% and 7% | Population Membrane Permeable-Phenotype (%) (HEK-293T; [3]): 1% | Population Mitochondria Different-Phenotype (%) (HEK-293T; [3]): 12% and 4% | Population Mitotic Cells (%) (HEK-293T; [3]): 42% and 52% | Population Normal (%) (HEK-293T; [3]): 94% and 92% | Population Pyknosed Nuclei (%) (HEK-293T; [3]): 11% and 6% | Population Tubulin-Different-Phenotype (%) (HEK-293T; [3]): 36% and 29% | Total Cell Count (HEK-293T; [3]): 621 and 951 | Population Apoptotic (%) (HEK-293T; [4]): 67% and 63% | Population Fragmented Nuclei (%) (HEK-293T; [4]): 4% | Population Healthy Nuclei (%) (HEK-293T; [4]): 81% and 82% | Population Hoechst High Intensity Objects (%) (HEK-293T; [4]): 6% and 9% | Population Membrane Permeable-Phenotype (%) (HEK-293T; [4]): 1% | Population Mitochondria Different-Phenotype (%) (HEK-293T; [4]): 46% and 48% | Population Mitotic Cells (%) (HEK-293T; [4]): 32% and 36% | Population Normal (%) (HEK-293T; [4]): 93% and 90% | Population Pyknosed Nuclei (%) (HEK-293T; [4]): 14% and 13% | Population Tubulin-Different-Phenotype (%) (HEK-293T; [4]): 86% and 82% | Total Cell Count (HEK-293T; [4]): 619 and 581 | Population Apoptotic (%) (HEK-293T; [5]): 31% and 16% | Population Fragmented Nuclei (%) (HEK-293T; [5]): 9% and 8% | Population Healthy Nuclei (%) (HEK-293T; [5]): 85% and 87% | Population Hoechst High Intensity Objects (%) (HEK-293T; [5]): 8% and 10% | Population Membrane Permeable-Phenotype (%) (HEK-293T; [5]): 5% and 3% | Population Mitochondria Different-Phenotype (%) (HEK-293T; [5]): 1% and 0% | Population Mitotic Cells (%) (HEK-293T; [5]): 68% and 83% | Population Normal (%) (HEK-293T; [5]): 91% and 89% | Population Pyknosed Nuclei (%) (HEK-293T; [5]): 5% and 3% | Population Tubulin-Different-Phenotype (%) (HEK-293T; [5]): 14% and 11% | Total Cell Count (HEK-293T; [5]): 1435 and 2116 | Population Apoptotic (%) (HEK-293T; [6]): 44% and 58% | Population Fragmented Nuclei (%) (HEK-293T; [6]): 5% and 6% | Population Healthy Nuclei (%) (HEK-293T; [6]): 86% and 85% | Population Hoechst High Intensity Objects (%) (HEK-293T; [6]): 9% and 10% | Population Membrane Permeable-Phenotype (%) (HEK-293T; [6]): 4% and 6% | Population Mitochondria Different-Phenotype (%) (HEK-293T; [6]): 8% and 12% | Population Mitotic Cells (%) (HEK-293T; [6]): 55% and 41% | Population Normal (%) (HEK-293T; [6]): 90% and 89% | Population Pyknosed Nuclei (%) (HEK-293T; [6]): 8% | Population Tubulin-Different-Phenotype (%) (HEK-293T; [6]): 64% and 60% | Total Cell Count (HEK-293T; [6]): 952 and 839
